Reference: ChEMBL document CHEMBL1152221, “Synthesis and activity of substituted carbamates as potentiators of the alpha4beta2 nicotinic acetylcholine receptor” (Bioorg Med Chem Lett, 2008)
Activity calls are given as the source filed them. The rule behind the calls is not given here.

Columns and labels:
[1] = biological target: T1, Neuronal acetylcholine receptor; alpha4/beta2 (Homo sapiens) (UniProt P17787+P43681); assay: Activity at human alpha4beta2 nAChR assessed as potentiation of nicotine-induced response by fluorescent Ca2+ flux assay relative to nicotine
[2] = biological target: T1, Neuronal acetylcholine receptor; alpha4/beta2 (Homo sapiens); assay: Activity at human alpha4beta2 nAChR assessed as potentiation of nicotine-induced response by fluorescent Ca2+ flux assay
[3] = Metabolic stability in rat liver microsomes; type: ADME, Microsome; conditions: read-out: Stability
[4] = Ratio of drug level in brain to plasma in Sprague-Dawley rat; type: ADME, organism-based; conditions: brain and plasma
[5] = Metabolic stability in human liver microsomes; type: ADME, Microsome; conditions: read-out: Stability
[6] = Clearance in Sprague-Dawley rat; type: ADME, organism-based; conditions: in vivo
[7] = biological target: Neuronal acetylcholine receptor; alpha3/beta4 (Homo sapiens) (UniProt P30926+P32297); assay: Activity at human alpha3beta4 nAChR expressed in Xenopus oocytes assessed as potentiation of acetylcholine-induced response by patch-clamp electrophysiology; type: cell-based; conditions: Oocyte
[8] = biological target: Neuronal acetylcholine receptor; alpha3/beta2 (Homo sapiens) (UniProt P17787+P32297); assay: Activity at human alpha3beta2 nAChR expressed in Xenopus oocytes assessed as potentiation of acetylcholine-induced response by patch-clamp electrophysiology; type: cell-based; conditions: Oocyte
[9] = tested on: LLC-PK1; assay: Efflux ratio of permeability from […] in human MDR1 transfected pig LLC-PK1 cells at 5 uM after 2 hrs; type: ADME, cell-based, Sus scrofa; conditions: llc-pk1, 2 h
Outline: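 MDR1-LLC-PK1 cells were seeded at 200,000 cells/well on membrane filters. Transport was run manually on day 5 after plating, in both A-to-B and B-to-A directions, in the presence of 0.1% bovine serum albumin.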

[10] = biological target: Neuronal acetylcholine receptor; alpha4/beta2 (Rattus norvegicus) (UniProt P09483+P12390); assay: Displacement of [3H]cystisine from alpha4beta2 nAChR in rat cerebral cortical membrane at >=30 uM; type: cell membranes

CCCOc1ccc(NC(=O)O[C@@H](Cn2nc(C(C)C)cc2C(C)C)C(C)C)cc1
Efficacy [1]: 107% | EC12 [2]: 0.33 µM

CC[C@H](Cn1ccc(C(F)(F)F)n1)OC(=O)Nc1ccc(F)cc1F
Efficacy [1]: 15% | EC12 [2]: 0.89 µM

CC(C)c1cc(C(C)C)n(C[C@@H](C)OC(=O)Nc2ccc(F)cc2F)n1
Efficacy [1]: 15% | EC12 [2]: 0.7 µM

CC(C)c1cc(C(C)C)n(C[C@@H](NC(=O)Nc2ccc(F)cc2F)C(C)C)n1
Efficacy [1]: 19% | EC12 [2]: > 10 µM

CC[C@H](Cn1nc(C(F)(F)F)cc1C1CCCO1)OC(=O)Nc1ccc(F)cc1F (some centres not stated)
Efficacy [1]: 3% | EC12 [2]: > 100 µM

CC[C@H](Cn1nc(C(F)(F)F)cc1C1CCCCC1)OC(=O)Nc1ccc(F)cc1F
Efficacy [1]: 88% | EC12 [2]: 0.38 µM

CC(C)[C@H](Cn1cccn1)OC(=O)Nc1ccc(F)cc1F
Efficacy [1]: 6% | EC12 [2]: > 50 µM

CC(C)c1cc(C(C)C)n(C[C@@H](OC(=O)Nc2ccc(F)cc2F)C(C)C)n1
Efficacy [1]: 9% | EC12 [2]: > 50 µM

CC(C)c1cc(C(C)C)n([C@@H]2CCC[C@H]2OC(=O)Nc2ccc(F)cc2F)n1
Efficacy [1]: 73% | EC12 [2]: 0.25 µM

CC[C@H](Cn1nc(C(C)C)cc1C(C)C)OC(=O)Nc1ccc(F)cc1F
Efficacy [1]: 83% | EC12 [2]: 0.38 µM

CC[C@H](Cn1nc(C(F)(F)F)cc1C1CCNCC1)OC(=O)Nc1ccc(F)cc1F
Efficacy [1]: -3% | EC12 [2]: > 100 µM

CC(C)c1cc(C(C)C)n(C[C@H](OC(=O)Nc2ccc(F)cc2F)C(C)C)n1
microsomal CLint [3]: > 399 µL/min/mg | Kp [4]: 1 | Efficacy [1]: 76% | microsomal CLint [5]: 644 µL/min/mg | clearance [6]: 81.7 mL/min/kg | EC12 [7]: > 100 µM | EC12 [8]: > 100 µM | Ratio [9]: 1.1 | EC12 [2]: 0.25 µM

CCc1cc(C(F)(F)F)nn1C[C@H](OC(=O)Nc1ccc(F)cc1F)C(C)C
Efficacy [1]: 50% | EC12 [2]: 0.21 µM

CC(C)c1cc(C(C)C)n([C@H](C)[C@@H](C)OC(=O)Nc2ccc(F)cc2F)n1 (racemic)
Efficacy [1]: 12% | EC12 [2]: 1.3 µM

CC(C)c1cc(C(C)C)n(CC(OC(=O)Nc2ccsc2)C(C)C)n1 (racemic)
Efficacy [1]: 12% | EC12 [2]: 0.7 µM

CC(C)c1cc(C(C)C)n(C[C@H](OC(=O)Nc2ccc(Oc3ccccc3)cc2)C(C)C)n1
Efficacy [1]: 89% | EC12 [2]: 0.34 µM

CC(C)[C@H](Cn1nc(C(F)(F)F)cc1-c1ccccc1)OC(=O)Nc1ccc(F)cc1F
Efficacy [1]: 10% | EC12 [2]: 2.4 µM

CCOc1ccc(NC(=O)O[C@@H](Cn2nc(C(C)C)cc2C(C)C)C(C)C)cc1
Efficacy [1]: 100% | clearance [6]: 30 mL/min/kg | Activity [10]: inactive | EC12 [2]: 0.11 µM

CC(C)c1cc(C(C)C)n(C[C@H](OC(=O)NC2CCCCC2)C(C)C)n1
Efficacy [1]: 13% | EC12 [2]: 2.7 µM

CC[C@H](Cn1nc(C(F)(F)F)cc1C1CC1)OC(=O)Nc1ccc(F)cc1F
Efficacy [1]: 54% | EC12 [2]: 0.7 µM

CC(C)[C@H](Cn1nc(C(F)(F)F)cc1C(F)(F)F)OC(=O)Nc1ccc(F)cc1F
Efficacy [1]: 16% | EC12 [2]: 3.9 µM

CC(C)c1cc(C(C)C)n(C[C@H](OC(=O)Nc2ccc(C(F)(F)F)cc2)C(C)C)n1
Efficacy [1]: 106% | EC12 [2]: 0.4 µM

CC(C)c1cc(C(C)C)n(C[C@H](OC(=O)Nc2ccc(Cl)cc2)C(C)C)n1
Efficacy [1]: 91% | EC12 [2]: 0.33 µM

CC(C)c1cc(C(C)C)n(C[C@H](OC(=O)Nc2ccncc2)C(C)C)n1
Efficacy [1]: 7% | EC12 [2]: > 100 µM

CC(C)[C@H](Cn1nccc1C(F)(F)F)OC(=O)Nc1ccc(F)cc1F
Efficacy [1]: 30% | EC12 [2]: 2.1 µM

CC(C)c1cc(C(C)C)n([C@@H](C)[C@@H](C)OC(=O)Nc2ccc(F)cc2F)n1 (racemic)
Efficacy [1]: 10% | EC12 [2]: > 100 µM

CC[C@H](Cn1nc(C(F)(F)F)cc1C1CCCC1)OC(=O)Nc1ccc(F)cc1F
Efficacy [1]: 95% | clearance [6]: 70.5 mL/min/kg | EC12 [2]: 0.57 µM

Cc1cccc(NC(=O)O[C@@H](Cn2nc(C(C)C)cc2C(C)C)C(C)C)c1
Efficacy [1]: 25% | EC12 [2]: 0.9 µM

COc1ccc(NC(=O)O[C@@H](Cn2nc(C(C)C)cc2C(C)C)C(C)C)cc1
Efficacy [1]: 77% | EC12 [2]: 0.14 µM

Cc1ccccc1NC(=O)O[C@@H](Cn1nc(C(C)C)cc1C(C)C)C(C)C
Efficacy [1]: 9% | EC12 [2]: > 100 µM

CC(C)c1cc(C(C)C)n(C[C@H](NC(=O)Nc2ccc(F)cc2F)C(C)C)n1
Kp [4]: 1 | Efficacy [1]: 25% | clearance [6]: 50 mL/min/kg | EC12 [7]: > 100 µM | EC12 [8]: > 100 µM | Ratio [9]: 1.1 | EC12 [2]: 0.31 µM

CC[C@H](Cn1nc(C(F)(F)F)cc1C1=CCCC1)OC(=O)Nc1ccc(F)cc1F
Efficacy [1]: 20% | EC12 [2]: 0.46 µM

CC(C)c1cc(C(C)C)n(CC(OC(=O)Nc2ccccc2)C(C)C)n1 (racemic)
Efficacy [1]: 18% | EC12 [2]: 0.38 µM

Cc1ccc(NC(=O)O[C@@H](Cn2nc(C(C)C)cc2C(C)C)C(C)C)cc1
Efficacy [1]: 59% | EC12 [2]: 0.13 µM

CC[C@H](Cn1nc(C)cc1C)OC(=O)Nc1ccc(F)cc1F
Efficacy [1]: 15% | EC12 [2]: 1.18 µM

CC(C)c1cc(C(C)C)n(CC(OC(=O)Nc2ccc(F)cc2F)C(C)(C)C)n1 (racemic)
Efficacy [1]: 11% | EC12 [2]: 3.7 µM
